Bioassay records as filed in PubChem BioAssay.
IDH1 R132H inh – inhibitors of human IDH1 R132H; O75874; AID 624101; 70,000 tested, 0.18% active; IDH1 R132H reductase, diaphorase/resazurin fluorescence, 60 min; inhibition, % at 10 µM; in the data active = inhibition above about 34%; inconclusive = no clear call, values can overlap the other calls; inactive = below about 11%;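 note: 0% = DMSO and 100% = no enzyme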
T cruzi growth-1 – blocks T. cruzi growth in NIH3T3 culture; T. cruzi beta-gal in NIH3T3, GalScreen luminescence, 90 h; inhibition, % at 8.34 µM; 77,000 tested, 5.9% active;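 active = mean inhibition above about 93%, with at least 55% of replicates each passing it, limit read from the data, passing the limit was not always enough; inconclusive = only one of those two conditions holds; inactive = neither condition holds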
KDM4C inh – blocks human GASC-1 (KDM4C) demethylase activity | GST-KDM4C 2-372, H3K9me3 peptide, LANCE TR-FRET | AID 720574 | inhibition, % at 12.5 µM | Q9H3R0 | 96,000 tested, 0.15% active;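 active = mean replicate inhibition above about 25%, with at least 55% of replicates also reaching it, limit read from the data, passing the limit was not always enough; inconclusive = only one of those two conditions met; inactive = neither condition met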
Target sequence (Q9H3R0 2-372 limits assumed): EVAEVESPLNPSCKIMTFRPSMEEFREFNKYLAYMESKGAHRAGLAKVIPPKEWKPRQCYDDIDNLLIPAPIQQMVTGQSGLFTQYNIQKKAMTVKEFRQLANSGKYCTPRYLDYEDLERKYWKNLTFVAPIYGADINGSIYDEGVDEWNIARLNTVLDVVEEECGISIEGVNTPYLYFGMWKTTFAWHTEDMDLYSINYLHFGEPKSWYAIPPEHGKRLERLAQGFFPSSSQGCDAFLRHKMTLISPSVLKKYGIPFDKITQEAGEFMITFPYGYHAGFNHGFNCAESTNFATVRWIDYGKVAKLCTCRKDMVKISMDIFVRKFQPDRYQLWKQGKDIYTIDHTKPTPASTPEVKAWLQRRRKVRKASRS
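Compound: one test concentration per compound; Material: GST-GASC-1 enzyme fragment 2-372; Amount: GASC-1 enzyme at 10 nM final in reaction; Also added: H3K9me3 peptide substrate, Fe(II), 2-oxoglutarate; Technique: LANCE TR-FRET; Times: 30 min demethylation and 1 h detection at room temperature.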
T cruzi growth-2 – blocks T. cruzi growth in NIH3T3 host cells | shares compounds with T cruzi growth-1 | T. cruzi beta-gal in NIH3T3, GalScreen luminescence, 90 h | inhibition, % at 8.35 µM | 5,600 tested, 72% active | AID 651739;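 active = mean replicate inhibition above about 95% and at least 55% of replicates individually reaching it, limit read from the data; inconclusive = only one of the two criteria is met; inactive = neither criterion is met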
T cruzi growth-3 – Trypanosoma cruzi proliferation inhibition; 5,600 tested, 21% active; shares compounds with T cruzi growth-1; AID 651740; T. cruzi beta-gal in NIH3T3, GalScreen luminescence, 90 h; inhibition, % at 2.09 µM;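 active = mean inhibition above about 95%, with at least 55% of replicates also reaching it, limit read from the data; inconclusive = meets just one of the two conditions; inactive = meets neither condition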;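 note: plate controls were neutral control median for no effect and positive control median for full effect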
3T3 cytotox – NIH/3T3 (mouse) viability loss; shares compounds with T cruzi growth-1; NIH/3T3 viability, CellTiter-Glo ATP luminescence, 90 h; cytotoxicity (signal decrease), % at 8.35 µM; 5,600 tested, 14% active;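 active = mean signal decrease across replicates above about 35% based on untreated-well scatter, with enough replicates individually passing, limit read from the data; inconclusive = no rule stated though some were filed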;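 note: 0% = median of neutral control wells and 100% = median of positive control wells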
3T3 cytotox 2 – kills mouse NIH/3T3 fibroblasts; shares compounds with T cruzi growth-1; NIH/3T3 viability, CellTiter-Glo ATP luminescence, 90 h; inhibition, % at 24.9 µM; 5,600 tested, 56% active;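 active = mean loss of cell viability signal at or above a set limit, and enough replicates individually reaching it; inconclusive = meets only the mean limit or only the replicate share; inactive = meets neither condition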;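 note: 0% = median of neutral control wells and 100% = median of positive control wells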
Starred values were filed as active, the others as inactive; ? = inconclusive; / = not tested or not shown; ! = a repeat was not active. Only a selection was taken, and hits are over-represented in it overall.

SMILES	IDH1 R132H inh	T cruzi growth-1	KDM4C inh	T cruzi growth-2	T cruzi growth-3	3T3 cytotox	3T3 cytotox 2
O=C(C1CC1)N1CCCCN2[C@@H](CO)[C@H](c3ccc(-c4cccc(F)c4)cc3)[C@@H]2C1	/	?	0	100*	87	22	37*
COCC(=O)N1CCCCN2[C@H](C1)[C@@H](c1ccc(-c3ccc(OC)cc3)cc1)[C@@H]2CO	/	66	0	/	/	/	/
Cc1ccc(Nc2nc(Oc3ccc(=O)[nH]n3)nc(N3CCOCC3)n2)cc1	0	/	/	/	/	/	/
CC(NC(=O)COc1ccc(Cl)cc1Cl)C(=O)O (centres undefined)	0	/	/	/	/	/	/
C=CCNC(=O)[C@H]1[C@@H]2C(=O)O[C@@H](c3ccccc3)[C@@H](c3ccccc3)N2[C@@H](c2ccc(O)cc2)[C@]12C(=O)Nc1ccccc12	0	/	/	/	/	/	/
COc1ccc(CN(C)C[C@H]2OCCCC[C@H](C)Oc3ccc(NS(=O)(=O)c4ccc(Cl)cc4)cc3C(=O)N([C@H](C)CO)C[C@@H]2C)cc1	/	89	14	/	/	/	/
C[C@@H]1CCCCO[C@@H](CN(C)S(=O)(=O)c2cccs2)[C@@H](C)CN([C@@H](C)CO)C(=O)c2cc(NC(=O)Nc3ccccc3)ccc2O1	/	54	-1	/	/	/	/
C[C@@H]1CN([C@@H](C)CO)C(=O)c2cccc(NC(=O)C3CC3)c2O[C@@H]1CN(C)Cc1ccc(C(=O)Nc2ccccc2N)cc1	/	76	3	/	/	/	/
O=C(C[C@H]1CC[C@H]2[C@@H](COC[C@@H](O)CN2Cc2cccc(C(F)(F)F)c2)O1)NCc1ccccc1	/	-35	2	/	/	/	/
CCC(=O)N1[C@@H]2c3ccc(-c4cccc(F)c4)c(=O)n3C[C@@H]2[C@@H](CO)[C@@H]1C(=O)N1CCCCC1	/	/	0	/	/	/	/
O=C(CCc1ccc(O)cc1)c1c(O)cc(O[C@@H]2O[C@H](CO)[C@@H](O)[C@H](O)[C@H]2O)cc1O	1	/	/	/	/	/	/
Cc1ccc(S(=O)(=O)N(C)C[C@@H]2OCCCC[C@H](C)Oc3ccc(NS(=O)(=O)c4cccs4)cc3C(=O)N([C@@H](C)CO)C[C@@H]2C)cc1	/	122*	-2	98*	41	-11	-5
Cc1ccc(-c2ccc3c(c2)O[C@@H](CN(C)Cc2ccccn2)[C@H](C)CN([C@H](C)CO)S3(=O)=O)cc1	/	93	-1	/	/	/	/
C[C@H](CO)N1C[C@H](C)[C@H](CN(C)C(=O)c2ccccc2)OCCCC[C@H](C)Oc2ccc(NC(=O)CCCCCC(=O)Nc3ccccc3N)cc2C1=O	/	100*	1	108*	?	-7	-39
CC(C)NC(=O)N(C)C[C@@H]1Oc2cc(C#Cc3cccc(F)c3)ccc2S(=O)(=O)N([C@@H](C)CO)C[C@@H]1C	-5	92	-1	/	/	/	/
COc1cccc(S(=O)(=O)N(C)C[C@H]2OCc3cn(nn3)CCCC(=O)N([C@@H](C)CO)C[C@@H]2C)c1	/	116*!	0	18	10	-8	-7
C[C@@H]1CN([C@H](C)CO)C(=O)c2cc(NC(=O)C3CCCCC3)ccc2O[C@@H](C)CCCCO[C@H]1CN(C)Cc1ccc(C(=O)O)cc1	2	-14	0	/	/	/	/
Cc1ccc(-c2ccc([C@@H]3[C@H](CO)N4CCCCN(C(=O)Nc5cccc(F)c5)C[C@@H]34)cc2)cc1	/	81	/	/	/	/	/
Cc1ccc(S(=O)(=O)N(C)C[C@@H]2OCCCC[C@H](C)Oc3ccc(NC(=O)c4ccccc4)cc3C(=O)N([C@H](C)CO)C[C@H]2C)cc1	0	101*	-1	99*	27	9	49*
CC(C)NC(=O)N1CCCCN2[C@H](CO)[C@@H](c3ccc(C#C[C@H](C)O)cc3)[C@@H]2C1	/	106*	0	47	25	11	25
COc1ccc(Cl)cc1NC(=O)C12CCC(C)(c3nc4ccccc4nc31)C2(C)C (centres undefined)	0	/	/	/	/	/	/
COC(=O)c1cc(-c2ccccc2)sc1NC(=O)c1cnccn1	0	/	/	/	/	/	/
COCC(=O)N1CC[C@@H]2[C@H]1c1cc(-c3ccccc3)ccc1N(C)[C@H]2CO	/	105*	0	102*	85	-9	2
CN(CC(=O)Nc1ccc(Nc2ccccc2)cc1)S(=O)(=O)c1cc(Cl)ccc1Cl	0	/	/	/	/	/	/
CN(C)C(=O)c1ccc(-c2ccc([C@@H]3[C@H](CO)N4CCCCN(CCC(F)(F)F)C[C@@H]34)cc2)cc1	/	68	0	/	/	/	/
SMILES	IDH1 R132H inh	T cruzi growth-1	KDM4C inh	T cruzi growth-2	T cruzi growth-3	3T3 cytotox	3T3 cytotox 2
CC(=O)NC[C@H]1[C@H](c2ccc(C3=CCCC3)cc2)[C@H](CO)N1C(=O)NC(C)C	/	-21	2	/	/	/	/
Cc1cc(Cn2ccc(C(F)(F)F)n2)c(C)c(-c2c(C#N)c(N)nc3c2CCCC3)c1	0	/	/	/	/	/	/
COc1ccc(NC(=O)N(C)C[C@@H]2Oc3ccc(NS(=O)(=O)c4cccs4)cc3CC(=O)N([C@H](C)CO)C[C@@H]2C)cc1	/	24	0	/	/	/	/
COc1ccc(S(=O)(=O)Nc2ccc3c(c2)C(=O)N([C@@H](C)CO)C[C@H](C)[C@@H](CN(C)Cc2ccc(C(F)(F)F)cc2)OCCCC[C@H](C)O3)cc1	/	89	1	/	/	/	/
Cc1nnc(SCC(=O)Nc2ccc(Br)cc2Cl)s1	0	/	/	/	/	/	/
COc1cccc(C#Cc2ccc([C@H]3[C@@H](C#N)N(C(=O)C4CC4)[C@@H]3CO)cc2)c1	/	100*	0	99*	107*	0	16
Cc1noc(C)c1S(=O)(=O)N(C)C[C@H]1OCCCC[C@@H](C)Oc2ccc(NC(=O)Nc3ccc4c(c3)OCO4)cc2C(=O)N([C@H](C)CO)C[C@@H]1C	0	103*	1	?	13	26	45*
C/C=C/c1ccc2c(c1)O[C@@H](CN(C)Cc1ccc(F)cc1)[C@H](C)CN([C@H](C)CO)S2(=O)=O	0	119*	0	98*	110*	52*	105*
COc1ccc(CN(C)C[C@@H]2OCCCC[C@H](C)Oc3ccc(NC(=O)Nc4ccc(C(F)(F)F)cc4)cc3C(=O)N([C@@H](C)CO)C[C@H]2C)cc1	-1	69	/	/	/	/	/
OC[C@@H]1[C@@H](c2ccc(-c3ccc(F)cc3)cc2)[C@H]2CN(Cc3cccnc3)CCCCN12	/	113*	0	53	20	28	102*
